Source: ChEMBL document CHEMBL1926642, “Relevance of the C-5 position to schweinfurthin induced cytotoxicity” (2011)

Key:
Assay type in all cases: functional
[1] = system: CAKI-1; test: Growth inhibition of human Caki1 cells after 48 hrs by sulforhodamine B assay; details: CAKI-1, 48 h
[2] = system: KM12; test: Growth inhibition of human KM12 cells after 48 hrs by sulforhodamine B assay; details: KM12, 48 h
[3] = system: NCI-H23; test: Growth inhibition of human NCI-H23 cells after 48 hrs by sulforhodamine B assay; details: NCI-H23, 48 h
[4] = system: MDA-MB-435; test: Growth inhibition of human MDA-MB-435 cells after 48 hrs by sulforhodamine B assay; details: MDA-MB-435, 48 h
[5] = system: TK-10; test: Growth inhibition of human TK10 cells after 48 hrs by sulforhodamine B assay; details: TK-10, 48 h
[6] = system: SK-MEL-2; test: Growth inhibition of human SK-MEL-2 cells after 48 hrs by sulforhodamine B assay; details: SK-MEL-2, 48 h
[7] = system: SK-MEL-5; test: Growth inhibition of human SK-MEL-5 cells after 48 hrs by sulforhodamine B assay; details: SK-MEL-5, 48 h
[8] = system: K562; test: Growth inhibition of human K562 cells after 48 hrs by sulforhodamine B assay; details: K562, 48 h
[9] = system: NCI-H322M; test: Growth inhibition of human NCI-H322M cells after 48 hrs by sulforhodamine B assay
[10] = system: A549; test: Growth inhibition of human A549 cells after 48 hrs by sulforhodamine B assay; details: A549, 48 h
[11] = system: 786-0; test: Growth inhibition of human 786-0 cells after 48 hrs by sulforhodamine B assay; details: 786-0, 48 h
[12] = system: SW-620; test: Growth inhibition of human SW620 cells after 48 hrs by sulforhodamine B assay; details: SW-620, 48 h
[13] = system: OVCAR-5; test: Growth inhibition of human OVCAR5 cells after 48 hrs by sulforhodamine B assay; details: OVCAR-5, 48 h
[14] = system: UACC-257; test: Growth inhibition of human UACC257 cells after 48 hrs by sulforhodamine B assay; details: UACC-257, 48 h
[15] = system: BT-549; test: Growth inhibition of human BT549 cells after 48 hrs by sulforhodamine B assay; details: BT-549, 48 h
[16] = system: A498; test: Growth inhibition of human A498 cells after 48 hrs by sulforhodamine B assay; details: A498, 48 h
[17] = system: OVCAR-4; test: Growth inhibition of human OVCAR4 cells after 48 hrs by sulforhodamine B assay; details: OVCAR-4, 48 h
[18] = system: SNB-75; test: Growth inhibition of human SNB75 cells after 48 hrs by sulforhodamine B assay; details: SNB-75, 48 h
[19] = system: NCI-H460; test: Growth inhibition of human NCI-H460 cells after 48 hrs by sulforhodamine B assay; details: NCI-H460, 48 h
[20] = system: SK-OV-3; test: Growth inhibition of human SKOV3 cells after 48 hrs by sulforhodamine B assay; details: SK-OV-3, 48 h
[21] = system: RPMI-8226; test: Growth inhibition of human RPMI8226 cells after 48 hrs by sulforhodamine B assay; details: RPMI-8226, 48 h
[22] = system: HCT-15; test: Growth inhibition of human HCT15 cells after 48 hrs by sulforhodamine B assay; details: HCT-15, 48 h
[23] = system: HL-60(TB); test: Growth inhibition of human HL-60(TB) cells after 48 hrs by sulforhodamine B assay; details: HL-60, 48 h
Procedure, shortened: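 Run in the NCI 60 cell-line screen as the full 5-dose assay that follows initial single-dose testing; GI50 is read from the dose series.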

[24] = system: PC-3; test: Growth inhibition of human PC3 cells after 48 hrs by sulforhodamine B assay; details: PC-3, 48 h
[25] = Growth inhibition of human Hs 578T cells after 48 hrs by sulforhodamine B assay
[26] = system: SK-MEL-28; test: Growth inhibition of human SK-MEL-28 cells after 48 hrs by sulforhodamine B assay; details: SK-MEL-28, 48 h
[27] = system: OVCAR-3; test: Growth inhibition of human OVCAR3 cells after 48 hrs by sulforhodamine B assay; details: OVCAR-3, 48 h
[28] = system: SF-539; test: Growth inhibition of human SF539 cells after 48 hrs by sulforhodamine B assay; details: SF-539, 48 h
[29] = system: NCI-H226; test: Growth inhibition of human NCI-H226 cells after 48 hrs by sulforhodamine B assay; details: NCI-H226, 48 h
[30] = system: MDA-MB-231; test: Growth inhibition of human MDA-MB-231/ATCC cells after 48 hrs by sulforhodamine B assay; details: MDA-MB-231, 48 h
[31] = system: T47D; test: Growth inhibition of human T47D cells after 48 hrs by sulforhodamine B assay
[32] = system: SN12C; test: Growth inhibition of human SN12C cells after 48 hrs by sulforhodamine B assay
[33] = read-out: pLC50 (the source's name) (converted)

COc1cc(/C=C/c2cc3c(c(SC)c2)O[C@]2(C)CC[C@@H](O)C(C)(C)[C@H]2C3)cc(O)c1C/C=C(\C)CCC=C(C)C
GI50 [1]: 27.5 µM
LC50 [1]: > 100 µM
TGI ([1]; read-out: pTGI (converted)): > 100 µM
GI50 [2]: 4.27 µM
LC50 [2]: 83.2 µM
TGI ([2]; read-out: pTGI (converted)): 20.4 µM
GI50 [3]: 11.5 µM
LC50 [3]: > 100 µM
TGI ([3]; read-out: pTGI (converted)): 36.3 µM
GI50 [4]: 12.9 µM
LC50 [4]: > 100 µM
TGI ([4]; read-out: pTGI (converted)): 74.1 µM
GI50 [5]: 20.9 µM
LC50 [5]: > 100 µM
TGI ([5]; read-out: pTGI (converted)): > 100 µM
GI50 [6]: 12.6 µM
LC50 [6]: 69.2 µM
TGI ([6]; read-out: pTGI (converted)): 29.5 µM
GI50 [7]: 9.77 µM
LC50 [7]: 55 µM
TGI ([7]; read-out: pTGI (converted)): 23.4 µM
GI50 [8]: 4.27 µM
LC50 [8]: > 100 µM
TGI ([8]; read-out: pTGI (converted)): > 100 µM
GI50 [9]: 51.3 µM
LC50 [9]: > 100 µM
TGI ([9]; read-out: pTGI (converted)): > 100 µM
LC50 [10]: > 100 µM
GI50 ([10]; read-out: GI50): 6.03 µM
GI50 ([10]; read-out: pGI50 (converted)): 6.03 µM
TGI ([10]; read-out: pTGI (converted)): 52.5 µM
GI50 [11]: 5.01 µM
CC50 [11, 33]: 67.6 µM
TGI ([11]; read-out: pTGI (converted)): 21.4 µM
GI50 [12]: 6.76 µM
LC50 [12]: 50.1 µM
TGI ([12]; read-out: pTGI (converted)): 20.9 µM
GI50 [13]: 22.9 µM
LC50 [13]: > 100 µM
TGI ([13]; read-out: pTGI (converted)): 57.5 µM
GI50 [14]: 14.5 µM
LC50 [14]: > 100 µM
TGI ([14]; read-out: pTGI (converted)): 64.6 µM
GI50 [15]: 18.6 µM
LC50 [15]: > 100 µM
TGI ([15]; read-out: pTGI (converted)): > 100 µM
GI50 [16]: 4.57 µM
LC50 [16]: 67.6 µM
TGI ([16]; read-out: pTGI (converted)): 22.4 µM
GI50 [17]: 23.4 µM
LC50 [17]: > 100 µM
TGI ([17]; read-out: pTGI (converted)): > 100 µM
GI50 [18]: 3.8 µM
LC50 [18]: > 100 µM
TGI ([18]; read-out: pTGI (converted)): 33.1 µM
GI50 [19]: 3.47 µM
LC50 (concentration killing 50% of cells) [19]: 51.3 µM
TGI ([19]; read-out: pTGI (converted)): 13.8 µM
GI50 [20]: 7.94 µM
LC50 [20]: > 100 µM
TGI ([20]; read-out: pTGI (converted)): 43.7 µM
GI50 [21]: 2.34 µM
LC50 [21]: > 100 µM
TGI ([21]; read-out: pTGI (converted)): 8.91 µM
GI50 [22]: 2.95 µM
LC50 [22]: 72.4 µM
TGI ([22]; read-out: pTGI (converted)): 8.91 µM
GI50 [23]: 5.13 µM
CC50 [23, 33]: > 100 µM
TGI ([23]; read-out: pTGI (converted)): 36.3 µM
GI50 [24]: 6.03 µM
CC50 [24, 33]: > 100 µM
TGI ([24]; read-out: pTGI (converted)): 51.3 µM
GI50 [25]: 2.4 µM
CC50 [25, 33]: > 100 µM
TGI ([25]; read-out: pTGI (converted)): 19.5 µM
GI50 [26]: 12.3 µM
CC50 [26, 33]: > 100 µM
TGI ([26]; read-out: pTGI (converted)): 34.7 µM
GI50 [27]: 5.89 µM
LC50 [27]: 43.7 µM
TGI ([27]; read-out: pTGI (converted)): 18.2 µM
GI50 [28]: 3.98 µM
LC50 [28]: > 100 µM
TGI ([28]; read-out: pTGI (converted)): 41.7 µM
GI50 [29]: 15.1 µM
LC50 [29]: > 100 µM
TGI ([29]; read-out: pTGI (converted)): 39.8 µM
GI50 [30]: 3.39 µM
CC50 [30, 33]: 56.2 µM
TGI ([30]; read-out: pTGI (converted)): 14.5 µM
GI50 [31]: 14.5 µM
LC50 [31]: > 100 µM
TGI ([31]; read-out: pTGI (converted)): 67.6 µM
GI50 [32]: 10.5 µM
LC50 [32]: > 100 µM
TGI ([32]; read-out: pTGI (converted)): 32.4 µM
